Molecules are shown by their SMILES. Out of some 360,000 compounds screened, about 740 (0.21%) were called active.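 Rule for the calls: active = mean lysis activity across replicates of at least 80%, whatever share of replicates individually reach that level; inactive = mean lysis activity below 80%.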 Only a selection was taken, and actives are over-represented in it overall.

The experiment can be described thus: fungicidal lysis via adenylate kinase leakage – AK release luminescence, single concentration, primary screen (AID 651654). The note with it: C. neoformans lysis, 4 h, at 15 µM, active compounds read high, normalised: neutral wells 0, clomiphene wells 100. The gist of the method:
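Material: C. neoformans cells; Schedule: 4 h static compound exposure, 37 °C, read 1 h post-reagent; Measured by: adenylate kinase release luminescence; Read-out: signal increase indicating cell lysis; Controls: Clomiphene as positive lysis control.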
With `COc1cccc(S(=O)(=O)Nc2ccc3c(c2)[C@H]2C[C@H](CC(=O)O)O[C@H](CO)[C@H]2O3)c1`, the lysis activity is -0.106% (inactive).

In the case of `CCC(=O)N1[C@@H]2CN(C(=O)Nc3ccc(Cl)cc3)c3ccccc3[C@@H]2[C@@H]1CO`, the lysis activity is -1.93% (inactive).

Consider `Cc1cc(C(=O)Nc2ccc3c(c2)C(=O)N(C)[C@@H]2CC[C@H](CC(=O)NC4CCCC4)O[C@@H]2CO3)no1`, for which the lysis activity was 3.44% (inactive).

With `CCC(=O)N(C)C[C@@H]1Oc2cc(C#C[C@H](C)O)ccc2S(=O)(=O)N([C@H](C)CO)C[C@@H]1C`, the lysis activity was -0.573% (inactive).

`COCC(=O)Nc1ccc2c(c1)OC[C@H](C)N(C(=O)Cc1ccccn1)C[C@H](C)[C@@H](OC)CN(C)C2=O`: the lysis activity was 6.59% (inactive).

Consider `O=C(C[C@@H]1C[C@H]2c3cc(NC(=O)Nc4ccccc4)ccc3O[C@H]2[C@@H](CO)O1)NCc1cccnc1`, for which the lysis activity was -4.19% (inactive).

Turning to `C[C@@H]1CN([C@@H](C)CO)C(=O)c2cccc(NC(=O)Nc3ccc(C(F)(F)F)cc3)c2O[C@@H]1CN(C)S(=O)(=O)c1ccc(F)cc1`, the lysis activity is 28.4% (inactive).

With `CNC[C@H]1Oc2ccc(NS(=O)(=O)c3ccc(F)cc3)cc2C(=O)N([C@@H](C)CO)C[C@@H]1C`, the lysis activity was 3.02% (inactive).

For the molecule `C[C@H](CO)N1C[C@H](C)[C@@H](CN(C)C)Oc2cc(C#Cc3ccccc3)ccc2S1(=O)=O`, the lysis activity is 0.917% (inactive).

Regarding `COc1cccc(NC(=O)N2CC[C@@H]3[C@@H](CO)N(C)c4ccc(-c5cccc(F)c5)cc4[C@@H]32)c1`, the lysis activity is -11.2% (inactive).

With `CC(=O)N1[C@H](CO)[C@@H](c2ccc(-c3ccccc3)cc2)[C@H]1CNC(=O)C1CC1`, the lysis activity is 73.3% (inactive).

As to `O=C(Nc1ccccc1)N1C[C@H]2[C@@H](c3ccccc31)[C@@H](CO)N2Cc1cocn1`, the lysis activity is -2.69% (inactive).

With `COc1ccccc1-c1ccc2n(c1=O)C[C@@H]1[C@@H](CO)[C@H](C(=O)NCc3ccccc3Cl)N[C@H]21`, the lysis activity is -0.428% (inactive).

For the molecule `COC(=O)C[C@@H]1CC[C@@H]2[C@H](COc3ccc(NC(=O)Nc4cccc(F)c4)cc3C(=O)N2C)O1`, the lysis activity was 5.11% (inactive).

Turning to `O=C(c1ccncc1)N1CC[C@@H]2[C@H]1c1cc(Br)ccc1N[C@@H]2CO`, the lysis activity was -16.8% (inactive).

As to `CCN1[C@@H]2c3ccc(C4=CCCC4)c(=O)n3C[C@@H]2[C@@H](CO)[C@@H]1C(=O)NCc1ccccn1`, the lysis activity is 1.37% (inactive).

For `C[C@@H](NC(=O)C[C@@H]1CC[C@H](NC(=O)Cc2ccccn2)[C@H](CO)O1)c1ccccc1`, the lysis activity was -0.901% (inactive).

Turning to `O=C(Nc1ccc(F)cc1)N1C[C@@H]2[C@H](c3ccccc31)[C@H](CO)N2Cc1ccccc1`, the lysis activity is -1.33% (inactive).

As for `Cc1cccc(CN(C)C[C@@H]2OCc3cn(nn3)CCCC(=O)N([C@@H](C)CO)C[C@H]2C)c1`, the lysis activity is -1.37% (inactive).

Consider `Cc1ccc(S(=O)(=O)Nc2ccc3c(c2)C(=O)N([C@H](C)CO)C[C@@H](C)[C@@H](CN(C)S(C)(=O)=O)OCCCC[C@@H](C)O3)cc1`, for which the lysis activity was -3.44% (inactive).

Regarding `C[C@@H]1CN([C@@H](C)CO)C(=O)c2cc(NS(=O)(=O)c3cn(C)cn3)ccc2O[C@@H](C)CCCCO[C@H]1CN(C)S(=O)(=O)c1cn(C)cn1`, the lysis activity is 1.43% (inactive).

For the molecule `C[C@H]1CN([C@@H](C)CO)C(=O)c2cccc(NS(=O)(=O)c3cn(C)cn3)c2O[C@@H]1CN(C)CC1CCCCC1`, the lysis activity is 82.6% (active).

In the case of `C[C@H](CO)N1C[C@H](C)[C@H](CN(C)Cc2ccc(C(F)(F)F)cc2)Oc2c(NC(=O)C3CCOCC3)cccc2C1=O`, the lysis activity is 0.0275% (inactive).

`CO[C@H]1CN(C)C(=O)c2cc(NC(=O)Nc3cccc(F)c3)ccc2OC[C@@H](C)N(C)C[C@H]1C`: the lysis activity was 18.3% (inactive).

Take `C[C@H]1CN([C@@H](C)CO)C(=O)c2ccccc2-c2ccccc2CO[C@H]1CN(C)S(=O)(=O)c1cccc(C#N)c1`: the lysis activity was 82.9% (active).

As for `OC[C@@H]1[C@@H](c2ccc(C#CC3(O)CCCC3)cc2)[C@@H]2CN(Cc3cncnc3)CCCCN12`, the lysis activity is -3.24% (inactive).

Turning to `O=C(C[C@@H]1C[C@@H]2c3cc(NS(=O)(=O)c4ccc(F)cc4)ccc3O[C@@H]2[C@@H](CO)O1)NCc1ccncc1`, the lysis activity is -3.62% (inactive).

Consider `Cc1ccc(S(=O)(=O)Nc2ccc3c(c2)C(=O)N([C@H](C)CO)C[C@@H](C)[C@H](CN(C)C(=O)Nc2ccc(C(F)(F)F)cc2)OCCCC[C@H](C)O3)cc1`, for which the lysis activity was -2.02% (inactive).

In the case of `O=C(C[C@@H]1C[C@H]2c3cc(NC(=O)C4CCOCC4)ccc3O[C@H]2[C@@H](CO)O1)NCCN1CCCCC1`, the lysis activity was 60.8% (inactive).

For `C[C@H](CO)N1C[C@H](C)[C@@H](CN(C)C(=O)C2CCOCC2)Oc2cc(-c3ccc(C(=O)N(C)C)cc3)ccc2S1(=O)=O`, the lysis activity is -2.86% (inactive).

On to `O=C(CN1CCOCC1)NC[C@@H]1N[C@@H](CO)[C@@H]1c1ccc(-c2ccccc2)cc1`, for which the lysis activity was 4.94% (inactive).

For the molecule `COCC(=O)N(C)C[C@H]1Oc2cc(C#C[C@@H](C)O)ccc2S(=O)(=O)N([C@H](C)CO)C[C@H]1C`, the lysis activity is 9.52% (inactive).

With `C[C@H]1CCCCO[C@H](CN(C)S(=O)(=O)c2cn(C)cn2)[C@@H](C)CN([C@@H](C)CO)C(=O)c2cc(NC(=O)C3CCCCC3)ccc2O1`, the lysis activity was -1.38% (inactive).

Consider `COc1ccc(C2=Nc3ccccc3NC(=O)C2N(C(=O)c2cc3ccccc3[nH]2)c2ccccc2)cc1` (centres undefined), for which the lysis activity is 101% (active).

Consider `Cc1ccc(S(=O)(=O)N(C)C[C@@H]2Oc3ccc(NS(=O)(=O)c4c(C)noc4C)cc3CC(=O)N([C@H](C)CO)C[C@H]2C)cc1`, for which the lysis activity was 1.73% (inactive).

For the molecule `C[C@@H]1CN([C@H](C)CO)C(=O)c2cc(C#CC3CCCC3)cnc2O[C@H]1CN(C)S(C)(=O)=O`, the lysis activity was -1.11% (inactive).

Consider `Cc1noc(C)c1NC(=O)N(C)C[C@@H]1Oc2ccc(NC(=O)Nc3cccc4ccccc34)cc2CC(=O)N([C@@H](C)CO)C[C@H]1C`, for which the lysis activity is 41.1% (inactive).

On to `C[C@H](NC(=O)C[C@@H]1CC[C@@H](NC(=O)Cc2ccccn2)[C@@H](CO)O1)c1ccccc1`, for which the lysis activity is 0.182% (inactive).

As to `C/C=C/c1ccc2c(c1)O[C@@H](CN(C)S(=O)(=O)c1ccc(F)cc1)[C@@H](C)CN([C@H](C)CO)S2(=O)=O`, the lysis activity was 3% (inactive).

Take `C[C@@H]1CN([C@H](C)CO)C(=O)c2cc(C#CC3CC3)cnc2O[C@@H]1CN(C)Cc1cccc(C(=O)O)c1`: the lysis activity was -8.03% (inactive).

Take `O=C(C[C@H]1CC[C@@H]2[C@H](COC[C@@H](O)CN2C(=O)Nc2ccc(Cl)cc2)O1)NC1Cc2ccccc2C1`: the lysis activity was -3.01% (inactive).

With `C[C@H]1CN([C@@H](C)CO)C(=O)c2cccc(NC(=O)C3CCOCC3)c2O[C@@H]1CN(C)C`, the lysis activity is -5.09% (inactive).

As for `C[C@@H]1CN([C@H](C)CO)C(=O)Cc2cc(NC(=O)Nc3cccc4ccccc34)ccc2O[C@@H]1CN(C)Cc1ccc(C(F)(F)F)cc1`, the lysis activity is 0.378% (inactive).

On to `COc1ccc(C#Cc2cnc3c(c2)C(=O)N([C@@H](C)CO)C[C@H](C)[C@@H](CN(C)CC2CCOCC2)O3)cc1`, for which the lysis activity was 0.473% (inactive).

Take `COc1cccc(-c2ccc3n(c2=O)C[C@@H]2[C@@H](CO)[C@H](C(=O)NCC4CC4)N(C(=O)NC(C)C)[C@H]32)c1`: the lysis activity was -2.16% (inactive).

For `Cn1cnc(CCNC(=O)C[C@@H]2CC[C@@H]3[C@H](COC[C@@H](O)CN3C(=O)Nc3ccccc3)O2)c1`, the lysis activity is 1.75% (inactive).

With `Cc1ccc(S(=O)(=O)N(C)C[C@H]2OCc3ccccc3-c3ccccc3C(=O)N([C@@H](C)CO)C[C@@H]2C)cc1`, the lysis activity is -0.134% (inactive).

For `C[C@H]1CN([C@@H](C)CO)C(=O)c2cccc(NC(=O)Nc3ccccc3)c2O[C@@H]1CN(C)S(C)(=O)=O`, the lysis activity is 0.333% (inactive).

Take `C[C@@H]1CN([C@@H](C)CO)S(=O)(=O)c2ccc(-c3ccc(C(=O)N(C)C)cc3)cc2O[C@@H]1CN(C)C(=O)Cc1ccccn1`: the lysis activity was 0.616% (inactive).

Turning to `C[C@H]1CN([C@@H](C)CO)C(=O)c2cc(NC(=O)Cn3cnnn3)ccc2O[C@H]1CN(C)Cc1ccc(C(=O)O)cc1`, the lysis activity was -7.7% (inactive).

Consider `C[C@@H]1CN([C@@H](C)CO)C(=O)c2cccc(NC(=O)C3CC3)c2O[C@@H]1CN(C)C`, for which the lysis activity is 80.7% (active).

With `Cc1noc(C)c1S(=O)(=O)Nc1ccc2c(c1)C(=O)N([C@@H](C)CO)C[C@H](C)[C@H](CN(C)CC1CCCCC1)OCCCC[C@H](C)O2`, the lysis activity was 1.9% (inactive).

As to `CCCNC(=O)N1[C@@H]2c3cccc(=O)n3C[C@H]1[C@H](CO)[C@H]2C(=O)NCC(F)(F)F`, the lysis activity is -3.09% (inactive).

As to `O=C(C[C@@H]1C[C@@H]2c3cc(NS(=O)(=O)c4ccc(F)cc4)ccc3O[C@@H]2[C@@H](CO)O1)N1CCOCC1`, the lysis activity is -1.76% (inactive).

As to `C[C@H]1CN([C@@H](C)CO)C(=O)Cc2cc(NC(=O)Nc3cccc4ccccc34)ccc2O[C@@H]1CN(C)C`, the lysis activity is 5.63% (inactive).

For the molecule `CO[C@@H]1CN(C)C(=O)c2cc(NC(=O)c3ccccc3)ccc2OC[C@@H](C)N(C(C)=O)C[C@@H]1C`, the lysis activity is -6.13% (inactive).

For the molecule `CO[C@H]1CN(C)C(=O)c2cc(NC(=O)C3CC3)ccc2OC[C@@H](C)N(Cc2cc(F)ccc2F)C[C@H]1C`, the lysis activity is 0.743% (inactive).

As for `C#CCN1C(Cc2ccccc2)C(=O)O[C@H](C2CCCCC2)[C@@H]1/C=C/C1CC1` (some centres undefined), the lysis activity was 5.01% (inactive).

As for `CO[C@@H]1CN(C)C(=O)c2cc(NC(=O)c3ccno3)ccc2OC[C@@H](C)N(S(C)(=O)=O)C[C@@H]1C`, the lysis activity is 0.04% (inactive).

In the case of `COc1ccc(S(=O)(=O)N(C)C[C@@H]2Oc3ccc(NC(=O)CCC(F)(F)F)cc3C(=O)N([C@@H](C)CO)C[C@H]2C)cc1`, the lysis activity is 2.26% (inactive).

Consider `O=C(NCc1cccc(F)c1)[C@H]1[C@H](CO)[C@H]2Cn3c(cccc3=O)[C@@H]1N2`, for which the lysis activity was 0.27% (inactive).

Consider `Cc1noc(C)c1NC(=O)Nc1ccc2c(c1)CC(=O)N([C@@H](C)CO)C[C@H](C)[C@@H](CN(C)CC1CCCCC1)O2`, for which the lysis activity was 4.38% (inactive).

For `C[C@H](CO)N1C[C@H](C)[C@H](CN(C)C)Oc2c(NC(=O)C3CCOCC3)cccc2C1=O`, the lysis activity was -4.63% (inactive).

On to `CCC(=O)N1C[C@@H](C)[C@H](OC)CN(C)C(=O)c2ccc(NC(=O)c3ccc(F)cc3)cc2OC[C@@H]1C`, for which the lysis activity was -5.87% (inactive).

As for `N#C[C@@H]1[C@@H](c2ccc(-c3ccccc3)cc2)[C@@H](CO)N1C(=O)Cc1ccccc1`, the lysis activity was 0.072% (inactive).

Regarding `CCCNC(=O)C[C@H]1C[C@@H]2c3cc(NC(=O)C4CCOCC4)ccc3O[C@@H]2[C@H](CO)O1`, the lysis activity is 1.8% (inactive).

Consider `C/C=C/c1ccc2c(c1)O[C@@H](CN(C)C(=O)NC1CCCC1)[C@@H](C)CN([C@H](C)CO)S2(=O)=O`, for which the lysis activity was -13.9% (inactive).

`C[C@H](CO)N1C[C@H](C)[C@@H](CN(C)C(=O)c2ccncc2)Oc2ncc(-c3ccncc3)cc2C1=O`: the lysis activity is -2.74% (inactive).

The values above are taken from PubChem BioAssay AID651654 (Broad Institute, 2012).
